Most compounds without a hit are left out; they make up all but 3.1% or so of the library.
SENP8 block-1: human SENP8 protease inhibitors, primary screen, biochemical, fluorescence, Nedd8 protein substrate, uHTS; Sentrin-specific protease 8 (Homo sapiens), Q96LD8; inhibition, % at 20 µM; hit rate 0.64% among 360,000; AID 602440, 2012; recombinant SENP8; in the data active means inhibition mostly above about 40%, no sharp cut-off; inactive means mostly below about 27%
SENP7 block: SENP7 protease inhibitors, primary screen, biochemical, luminescence, uHTS. Sentrin-specific protease 7 (Homo sapiens), Q9BQF6. recombinant SENP7, Z-RLRGG-aminoluciferin luminescence, 40 min. inhibition, % at 5 µM. hit rate 1.5% among 330,000. AID 434973, 2010;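 active means inhibition above about 50% at the single test dose, limit read from the data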;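 further: plate controls were DMSO with enzyme for no effect and no enzyme buffer wells for full effect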
Target sequence (Q9BQF6 706-1050 limits assumed): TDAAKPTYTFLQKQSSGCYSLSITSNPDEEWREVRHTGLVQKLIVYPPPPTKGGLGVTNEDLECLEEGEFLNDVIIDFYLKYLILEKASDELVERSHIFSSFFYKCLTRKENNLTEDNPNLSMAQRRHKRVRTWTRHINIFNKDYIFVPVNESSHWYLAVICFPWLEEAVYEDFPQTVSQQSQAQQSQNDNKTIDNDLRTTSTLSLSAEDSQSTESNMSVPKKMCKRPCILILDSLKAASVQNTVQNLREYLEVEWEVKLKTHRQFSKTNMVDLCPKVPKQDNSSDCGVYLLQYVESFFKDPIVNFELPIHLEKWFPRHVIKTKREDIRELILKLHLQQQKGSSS
SENP6 block: SENP6 protease inhibitors, primary screen, biochemical, luminescence, uHTS. Sentrin-specific protease 6 (Homo sapiens), Q9GZR1. Recombinant SENP6 catalytic domain, aminoluciferin luminescence. hit rate 1.8% among 330,000. inhibition, % at 10 µM;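 active means inhibition above about 50% at the single tested dose, limit read from the data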;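 further: plate controls were DMSO wells with enzyme for no effect and DMSO wells lacking enzyme for full effect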
UBC13 polyUb: UBC13 polyubiquitin chain formation inhibitors, primary screen, biochemical, TR-FRET, uHTS; hit rate 0.47% among 330,000; inhibition, % at 20 µM; in the data active means inhibition above about 45%, passing the limit was not always enough
SENP8 block-2: SENP8 protease inhibitors, primary screen, biochemical, luminescence | purified SENP8, Z-RLRGG-aminoluciferin cleavage | inhibition, % at 10 µM | hit rate 1.2% among 330,000; in the data active means inhibition above about 50%
Apaf-1 inh: inhibitors of human Apaf-1 apoptosome, primary screen, biochemical, DEVD-Rh110 fluorescence, uHTS; Apoptotic protease-activating factor 1 (Homo sapiens), O14727; reconstituted apoptosome caspase-3 activity; inhibition, % at 20 µM; hit rate 0.71% among 330,000; AID 489030, 2010; active means inhibition of at least 40% at 20 µM;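 further: plate controls were DMSO wells for no effect and DEVD-CHO caspase inhibitor wells for full effect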
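Material: biochemical Apaf-1 apoptosome reconstitution. Medium: Hepes buffer, pH 7.5. Also added: cytochrome c activation, bis-DEVD rhodamine 110 substrate. Timing: 30 min compound preincubation, 50 min activation, room temperature. Measured by: rhodamine 110 fluorescence at Ex 480/Em 540 nm.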
SENP8 conf: SENP8 protease inhibitors, retest, confirmation, biochemical, luminescence, single concentration; AID 488912, 2010; hit rate 40% among 6,200; Recombinant SENP8, Z-RLRGG-aminoluciferin luminescence, 60 min; inhibition, % at 12.5 µM; shares compounds with SENP7 block;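 active means mean inhibition across replicates above about 50%, limit read from the data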
SENP6 conf: SENP6 protease inhibitors, confirmation, biochemical, luminescence, single concentration; shares compounds with SENP7 block; recombinant SENP6, Z-RLRGG-aminoluciferin luminescence; inhibition, % at 12.5 µM; hit rate 58% among 6,200
SENP7 conf: SENP7 protease inhibitors, retest, confirmation, biochemical, luminescence, single concentration | AID 488917, 2010 | shares compounds with SENP7 block | recombinant SENP7, Z-RLRGG-aminoluciferin luminescence, 40 min | hit rate 69% among 6,200 | inhibition, % at 12.5 µM
Casp3 select: caspase-3 protease inhibitors, confirmation, selectivity assay for SENP inhibitor project, biochemical, single concentration; shares compounds with SENP7 block; purified caspase-3, Z-DEVD-aminoluciferin luminescence, 60 min; inhibition, % at 12.5 µM; hit rate 60% among 6,200;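 active means mean inhibition above about 50%, limit read from the data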;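 further: plate controls were enzyme with DMSO for no effect and wells without caspase-3 for full effect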
Target sequence (P42574 28-227 limits assumed): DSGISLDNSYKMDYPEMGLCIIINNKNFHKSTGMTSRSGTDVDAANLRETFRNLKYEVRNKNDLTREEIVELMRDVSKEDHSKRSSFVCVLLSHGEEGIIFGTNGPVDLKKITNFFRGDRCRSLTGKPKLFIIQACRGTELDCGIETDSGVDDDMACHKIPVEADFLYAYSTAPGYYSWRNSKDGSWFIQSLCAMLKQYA
Luc interf: luminescence interference (SENP counter-screen). hit rate 39% among 6,200. AID 488919. inhibition, % at 12.5 µM. shares compounds with SENP7 block. Pre-incubated SENP8/Z-RLRGG-aminoluciferin, luciferase luminescence interference;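 active means mean inhibition above about 50% when retested at one dose, limit read from the data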;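 further: plate controls were DMSO wells with completed reaction for no effect and substrate without enzyme for full effect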
An asterisk follows results filed as active; i = inactive; nt = no result given.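 How the source made its calls, unless noted: active means mean inhibition above about 50% in the one-dose retest (limit read from the data); inactive means the rest.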

SMILES	SENP8 block-1	SENP7 block	SENP6 block	UBC13 polyUb	SENP8 block-2	Apaf-1 inh	SENP8 conf	SENP6 conf	SENP7 conf	Casp3 select	Luc interf
O=C1C(Cl)=C(Nc2ccccc2O)C(=O)N1c1ccccc1	19	27	52*	-8	14	10	42	38	66*	60*	51*
O=C(CCCN1C(=O)/C(=C\c2ccccc2)SC1=S)Nc1cccc(C(=O)O)c1	24	0	63*	-4	38	6	43	48	37	24	6
O=C(CCCCCNC(=O)c1ccccc1)N=Nc1c(O)[nH]c2c(Br)cc(Br)cc12	nt	10	8	-5	5	19	nt	nt	nt	nt	nt
O=C(Nc1ccc2c(c1)OCO2)c1ccccc1	11	55*	62*	-3	41	11	50	47	81*	81*	61*
Nc1c(C(=O)O)cnc2c(-c3ccc(Cl)cc3)cnn12	-401	100*	95*	6	98*	4	52*	100*	103*	98*	96*
O=C(CCCN=C1NS(=O)(=O)c2ccccc21)OCC(=O)c1ccccc1	1	4	-1	-1	10	0	nt	nt	nt	nt	nt
C(=C\c1ccc2ccccc2n1)/c1ccccc1	-410	98*	98*	-14	98*	10	99*	101*	104*	99*	97*
Cc1nc(-c2cc(-c3ccc(Cl)cc3)no2)cs1	17	92*	76*	2	68*	2	23	30	16	24	1
Cc1ccc(C(=O)Nc2ccc3c(c2)OCO3)cc1Cl	0	51*	5	-4	-11	5	-3	0	61*	36	-1
COC(=O)c1ccccc1NC(=O)/C=C/c1ccco1	-32	8	35	-15	17	7	nt	nt	nt	nt	nt
COCCN1C[C@@H](CO)O[C@@H](n2cnc3c(N(C)C(C)C)ncnc32)C1	-8	nt	nt	nt	nt	nt	nt	nt	nt	nt	nt
Cc1ccc(CCNc2ncnc(Cl)c2N)cc1	9	nt	nt	nt	nt	nt	nt	nt	nt	nt	nt
Cc1csc(NC(=O)c2ccc3ccccc3n2)n1	2	80*	83*	-6	75*	4	4	82*	95*	49	15
Cc1ccc(/C(N)=N/OC(=O)c2ccc(C)cc2Cl)cc1	10	85*	80*	1	70*	1	63*	63*	89*	57*	25
O=C(Nc1cccnc1)c1ccc(F)cc1	20	0	-2	4	-9	-4	nt	nt	nt	nt	nt
O=C(NCc1ccc(F)cc1)C(c1ccco1)N(C(=O)c1csnn1)c1ccccc1 (stereo not drawn)	-4	0	17	4	4	0	nt	nt	nt	nt	nt
COc1ccc(C(=O)n2cc(C(=O)c3cc(C)ccc3O)cn2)cc1	0	0	5	7	4	5	nt	nt	nt	nt	nt
C(=N\Nc1nc2ccccc2[nH]1)/c1ccc2c(c1)OCO2	-241	nt	nt	nt	nt	nt	nt	nt	nt	nt	nt
COCC(=O)Nc1nc2ccc(C)cc2s1	2	58*	68*	2	30	-3	67*	62*	88*	82*	64*
COc1cc(/C=N/Nc2ccc(C(=O)O)cc2)cc(OC)c1OC	-134	71*	88*	-9	74*	-3	88*	86*	98*	81*	36
COc1ccc(C(=O)Nc2ccc3ccccc3n2)cc1OC	-43	1	12	8	-7	-4	nt	nt	nt	nt	nt
O=C(O)c1cccc(OCc2ccccc2Cl)c1	8	75*	94*	13	79*	-3	86*	86*	97*	82*	89*
CCC(=O)NC1=C(NC(C)c2ccccc2)C(=O)c2ccccc2C1=O (stereo not drawn)	23	-4	0	-72	1	5	nt	nt	nt	nt	nt
Cc1ccc(C(O)c2ncc(-c3ccccc3F)[nH]2)c(C)c1 (stereo not drawn)	14	nt	nt	nt	nt	nt	nt	nt	nt	nt	nt
c1ccc2sc(-c3ccc4c(c3)OCO4)nc2c1	-278	100*	97*	6	96*	1	98*	100*	103*	98*	95*
SMILES	SENP8 block-1	SENP7 block	SENP6 block	UBC13 polyUb	SENP8 block-2	Apaf-1 inh	SENP8 conf	SENP6 conf	SENP7 conf	Casp3 select	Luc interf
CCCc1ccc(-c2ccc(-c3noc(-c4ccncc4)n3)cc2)nc1	6	-3	-26	6	2	0	nt	nt	nt	nt	nt
COc1ccc(NCC(=O)N/N=C/C2CCCCC2)cc1	22	7	-2	-3	2	-24	nt	nt	nt	nt	nt
O=C(Nc1ccc2c(c1)OCCO2)c1ccc2nccnc2c1	16	2	53*	0	39	-23	50*	48	82*	80*	60*
COc1ccc(S(=O)(=O)N(C)C[C@H]2OCc3cnnn3CCCC(=O)N([C@@H](C)CO)C[C@H]2C)cc1	10	nt	nt	nt	nt	nt	nt	nt	nt	nt	nt
Cc1ccc(OCc2nc(-c3ccccn3)no2)c(Br)c1	33	96*	82*	-2	90*	21	1	96*	102*	91*	93*
O=C(COc1ccccc1)NNC(=O)c1ccc(Cl)cc1	0	-7	-11	-8	-9	-1	nt	nt	nt	nt	nt
CC(C)C[C@H](NC(=O)OC(C)(C)C)C(=O)N/N=C/c1ccc2nccnc2c1	-41	51*	-12	-14	8	2	-8	-3	5	0	-2
CC(C)=CC(=O)Nc1ccc2c(c1)OCO2	8	1	63*	0	50*	-5	59*	59*	84*	86*	63*
